In ChEMBL document CHEMBL1138468, “Potent, brain-penetrant, hydroisoindoline-based human neurokinin-1 receptor antagonists” (J Med Chem, 2009):

Assays:
Substance-P receptor [1] = target: T1, Substance-P receptor (Homo sapiens, UniProt P25103); experiment: Displacement of [125I]substance P human recombinant NK1 receptor expressed in CHO cells in absence of human serum albumin; assay type: cell-based
Procedure, shortened: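 Competitive radioligand binding with [125I]substance P on CHO cells stably expressing recombinant hNK1 receptor; IC50 determined without and with 50% human serum.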

Substance-P receptor [2] = target: T1, Substance-P receptor; experiment: Antagonist activity at human NK1 receptor expressed in CHO cells assessed as inhibition of substance P-induced IP1 formation at 100 nM; assay type: functional, cell-based; parameters: scale not given: the % may be the effect or the level left
Procedure, shortened: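 CHO cells stably expressing recombinant human NK1 receptor; substance-P-evoked IP-1 formation measured with antagonist present at 100 nM; value given as % of substance P response remaining.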

Gerbillinae [3] = experiment: Toxicity in iv dosed gerbils brain assessed as inhibition of GR-73632-induced foot tapping after 1 hr; assay type: organism-based; details: in vivo
Gerbillinae [4] = experiment: Toxicity in iv dosed gerbils brain assessed as inhibition of GR-73632-induced foot tapping after 24 hrs; assay type: organism-based; details: in vivo
Macaca mulatta = organism: Macaca mulatta; experiment: Ex vivo NK1 receptor occupancy in rhesus brain at plasma level of 31 ng/ml
Rhesus monkey [5] = experiment: Ex vivo NK1 receptor occupancy in rhesus monkey brain at plasma level of 390 ng/ml; assay type: functional, Macaca mulatta
Gerbillinae [6] = experiment: in iv dosed gerbils plasma assessed as inhibition of GR-73632-induced foot tapping after 24 hrs
Cytochrome P450 1A2 = target: T2, Cytochrome P450 1A2 (Homo sapiens, UniProt P05177); experiment: Inhibition of human CYP1A2; assay type: ADME
T2 sequence (P05177 whole entry): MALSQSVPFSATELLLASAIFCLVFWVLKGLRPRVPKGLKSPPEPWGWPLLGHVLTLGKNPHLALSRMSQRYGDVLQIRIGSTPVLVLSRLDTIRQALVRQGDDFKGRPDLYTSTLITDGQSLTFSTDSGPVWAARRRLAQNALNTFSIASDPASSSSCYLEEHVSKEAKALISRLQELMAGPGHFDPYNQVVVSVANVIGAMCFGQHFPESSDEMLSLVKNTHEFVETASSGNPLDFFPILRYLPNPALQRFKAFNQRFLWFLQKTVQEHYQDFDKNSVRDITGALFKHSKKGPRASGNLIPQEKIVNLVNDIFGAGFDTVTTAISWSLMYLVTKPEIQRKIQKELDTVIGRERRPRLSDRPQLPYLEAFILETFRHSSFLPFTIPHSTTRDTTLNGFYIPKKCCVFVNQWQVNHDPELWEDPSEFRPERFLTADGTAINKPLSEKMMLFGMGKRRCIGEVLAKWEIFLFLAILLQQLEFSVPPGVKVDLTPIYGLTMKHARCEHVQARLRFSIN

Cytochrome P450 3A4 = Cytochrome P450 3A4 (Homo sapiens, UniProt P08684); experiment: Inhibition of human CYP3A4; assay type: ADME
[7] = Plasma clearance in monkey at 0.5 mg/kg, iv and 1 mg/kg, po; assay type: ADME, organism-based, Macaca mulatta; details: rhesus monkey
Procedure, shortened: (§1)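 Dogs and monkeys dosed at 0.5 mg/kg iv and 1 mg/kg po; plasma sampled to derive clearance, Vdss, half-life, oral bioavailability and dose-normalised oral AUC(0-∞).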

Neuromedin-K receptor = target: T3, Neuromedin-K receptor (Homo sapiens, UniProt P29371); experiment: Binding affinity to human NK3 receptor
T3 sequence (P29371 whole entry): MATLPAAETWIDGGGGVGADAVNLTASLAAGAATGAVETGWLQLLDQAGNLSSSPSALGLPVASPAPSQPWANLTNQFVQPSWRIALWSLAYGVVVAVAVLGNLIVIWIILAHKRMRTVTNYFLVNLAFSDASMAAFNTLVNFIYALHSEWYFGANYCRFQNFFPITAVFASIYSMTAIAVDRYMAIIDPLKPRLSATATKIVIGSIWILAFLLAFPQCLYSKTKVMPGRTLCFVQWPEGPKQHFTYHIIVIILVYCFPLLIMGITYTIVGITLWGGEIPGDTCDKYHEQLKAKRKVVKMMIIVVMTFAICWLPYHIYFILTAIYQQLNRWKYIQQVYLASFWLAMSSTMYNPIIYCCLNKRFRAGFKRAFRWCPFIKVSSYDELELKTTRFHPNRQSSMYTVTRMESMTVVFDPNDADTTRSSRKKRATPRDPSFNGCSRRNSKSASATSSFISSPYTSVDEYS

[8] = Half life in dog at 0.5 mg/kg, iv and 1 mg/kg, po; assay type: ADME, organism-based, Canis lupus familiaris; details: in vivo; procedure, shortened: as §1
Cytochrome P450 2C19 = Cytochrome P450 2C19 (Homo sapiens, UniProt P33261); experiment: Inhibition of human CYP2C19; assay type: ADME
[9] = Plasma clearance in rat at 1 mg/kg, iv and 2 mg/kg, po; assay type: ADME, organism-based
Procedure, shortened: (§2)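 Rats dosed at 1 mg/kg iv and 2 mg/kg po; plasma pharmacokinetics (clearance, Vdss, half-life, oral bioavailability) derived.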

Cytochrome P450 2D6 = Cytochrome P450 2D6 (Homo sapiens, UniProt P10635); experiment: Inhibition of human CYP2D6; assay type: ADME
Rhesus monkey [10] = experiment: Ex vivo NK1 receptor occupancy in rhesus monkey brain at plasma level of 37 ng/ml; assay type: functional, Macaca mulatta
Procedure, shortened: (§3)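 Rhesus PET with [18F]SPARQ: striatal binding compared before and during steady-state plasma drug level, achieved by iv bolus plus matched constant iv infusion continued through imaging; occupancy vs plasma concentration fit to three-parameter Hill equation.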

[11] = Volume of distribution at steady state in dog at 0.5 mg/kg, iv and 1 mg/kg, po; assay type: ADME, organism-based, Canis lupus familiaris; details: in vivo, read-out: Vdss; procedure, shortened: as §1
Rhesus monkey [12] = experiment: Ex vivo NK1 receptor occupancy in rhesus monkey brain at plasma level of 5 ng/ml; assay type: functional, Macaca mulatta; procedure, shortened: as §3
Gerbillinae [13] = experiment: Toxicity in iv dosed gerbils plasma assessed as inhibition of GR-73632-induced foot tapping after 1 hr; assay type: organism-based
[14] = Bioavailability in dog at 0.5 mg/kg, iv and 1 mg/kg, po; assay type: ADME, organism-based, Canis lupus familiaris; details: in vivo; procedure, shortened: as §1
Cytochrome P450 2C8 = target: T4, Cytochrome P450 2C8 (Homo sapiens, UniProt P10632); experiment: Inhibition of human CYP2C8; assay type: ADME
T4 sequence (P10632 whole entry): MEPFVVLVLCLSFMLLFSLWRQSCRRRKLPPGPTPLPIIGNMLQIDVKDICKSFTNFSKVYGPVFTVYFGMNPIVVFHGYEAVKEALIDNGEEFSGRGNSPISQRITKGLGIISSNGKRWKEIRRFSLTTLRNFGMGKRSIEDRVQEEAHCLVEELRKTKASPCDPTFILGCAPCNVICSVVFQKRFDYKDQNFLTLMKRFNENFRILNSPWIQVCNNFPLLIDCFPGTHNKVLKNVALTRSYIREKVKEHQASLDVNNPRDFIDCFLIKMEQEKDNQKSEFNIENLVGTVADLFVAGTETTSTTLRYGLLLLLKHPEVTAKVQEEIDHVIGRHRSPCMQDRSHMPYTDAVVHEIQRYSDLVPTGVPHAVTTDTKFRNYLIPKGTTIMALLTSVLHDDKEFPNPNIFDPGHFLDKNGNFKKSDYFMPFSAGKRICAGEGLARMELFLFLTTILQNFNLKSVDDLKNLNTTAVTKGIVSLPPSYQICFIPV

Cytochrome P450 2C9 = Cytochrome P450 2C9 (Homo sapiens, UniProt P11712); experiment: Inhibition of human CYP2C9; assay type: ADME
[15] = Volume of distribution at steady state in monkey at 0.5 mg/kg, iv and 1 mg/kg, po; assay type: ADME, organism-based, Macaca mulatta; details: rhesus monkey, in vivo, read-out: Vdss; procedure, shortened: as §1
[16] = Plasma clearance in dog at 0.5 mg/kg, iv and 1 mg/kg, po; assay type: ADME, organism-based, Canis lupus familiaris; procedure, shortened: as §1
[17] = Half life in rat at 1 mg/kg, iv and 2 mg/kg, po; assay type: ADME, organism-based; details: in vivo; procedure, shortened: as §2
[18] = Volume of distribution at steady state in rat at 1 mg/kg, iv and 2 mg/kg, po; assay type: ADME, organism-based; details: in vivo, read-out: Vdss; procedure, shortened: as §2
[19] = Half life in monkey at 0.5 mg/kg, iv and 1 mg/kg, po; assay type: ADME, organism-based, Macaca mulatta; details: rhesus monkey, in vivo; procedure, shortened: as §1
Substance-K receptor = target: T5, Substance-K receptor (Homo sapiens, UniProt P21452); experiment: Binding affinity to human NK2 receptor
T5 sequence (P21452 whole entry): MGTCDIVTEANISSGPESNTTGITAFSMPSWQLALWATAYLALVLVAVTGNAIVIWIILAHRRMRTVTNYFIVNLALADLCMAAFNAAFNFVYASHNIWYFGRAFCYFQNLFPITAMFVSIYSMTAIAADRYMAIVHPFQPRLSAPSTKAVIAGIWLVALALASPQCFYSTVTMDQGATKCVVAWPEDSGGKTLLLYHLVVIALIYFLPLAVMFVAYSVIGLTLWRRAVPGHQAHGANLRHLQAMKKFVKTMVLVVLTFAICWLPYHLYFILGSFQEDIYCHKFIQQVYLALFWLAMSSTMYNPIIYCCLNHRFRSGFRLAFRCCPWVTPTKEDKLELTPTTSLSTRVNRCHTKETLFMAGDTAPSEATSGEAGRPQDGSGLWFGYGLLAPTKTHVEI

[20] = Bioavailability in monkey at 0.5 mg/kg, iv and 1 mg/kg, po; assay type: ADME, organism-based, Macaca mulatta; details: rhesus monkey, in vivo; procedure, shortened: as §1
[21] = Bioavailability in rat at 1 mg/kg, iv and 2 mg/kg; assay type: ADME, organism-based; details: in vivo; procedure, shortened: as §2

T1 sequence (P25103 whole entry): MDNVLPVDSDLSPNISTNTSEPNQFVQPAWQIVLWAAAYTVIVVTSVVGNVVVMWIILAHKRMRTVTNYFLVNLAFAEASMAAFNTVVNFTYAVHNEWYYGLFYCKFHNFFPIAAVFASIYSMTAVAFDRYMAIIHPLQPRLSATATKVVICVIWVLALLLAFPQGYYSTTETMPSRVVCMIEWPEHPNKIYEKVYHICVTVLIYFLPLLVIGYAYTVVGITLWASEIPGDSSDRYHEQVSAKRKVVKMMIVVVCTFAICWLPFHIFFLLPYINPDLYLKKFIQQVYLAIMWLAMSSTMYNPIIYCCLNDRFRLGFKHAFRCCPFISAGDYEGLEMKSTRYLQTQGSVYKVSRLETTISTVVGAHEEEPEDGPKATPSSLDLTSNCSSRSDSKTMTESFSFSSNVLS
Cytochrome P450 3A4, sequence (P08684 whole entry): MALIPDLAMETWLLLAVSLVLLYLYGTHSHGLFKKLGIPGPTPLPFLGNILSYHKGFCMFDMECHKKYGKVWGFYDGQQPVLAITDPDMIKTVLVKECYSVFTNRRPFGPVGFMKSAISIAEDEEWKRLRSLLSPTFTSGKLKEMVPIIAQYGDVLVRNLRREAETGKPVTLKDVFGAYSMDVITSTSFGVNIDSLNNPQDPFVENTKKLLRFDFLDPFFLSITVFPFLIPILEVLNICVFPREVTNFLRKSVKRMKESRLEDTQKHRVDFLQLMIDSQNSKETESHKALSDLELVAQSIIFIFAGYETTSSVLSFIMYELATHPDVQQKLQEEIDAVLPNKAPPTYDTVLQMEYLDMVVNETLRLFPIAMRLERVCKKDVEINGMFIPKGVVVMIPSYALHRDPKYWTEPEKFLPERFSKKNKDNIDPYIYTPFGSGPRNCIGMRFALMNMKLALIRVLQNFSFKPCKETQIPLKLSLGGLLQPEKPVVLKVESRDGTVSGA
Cytochrome P450 2C9, sequence (P11712 whole entry): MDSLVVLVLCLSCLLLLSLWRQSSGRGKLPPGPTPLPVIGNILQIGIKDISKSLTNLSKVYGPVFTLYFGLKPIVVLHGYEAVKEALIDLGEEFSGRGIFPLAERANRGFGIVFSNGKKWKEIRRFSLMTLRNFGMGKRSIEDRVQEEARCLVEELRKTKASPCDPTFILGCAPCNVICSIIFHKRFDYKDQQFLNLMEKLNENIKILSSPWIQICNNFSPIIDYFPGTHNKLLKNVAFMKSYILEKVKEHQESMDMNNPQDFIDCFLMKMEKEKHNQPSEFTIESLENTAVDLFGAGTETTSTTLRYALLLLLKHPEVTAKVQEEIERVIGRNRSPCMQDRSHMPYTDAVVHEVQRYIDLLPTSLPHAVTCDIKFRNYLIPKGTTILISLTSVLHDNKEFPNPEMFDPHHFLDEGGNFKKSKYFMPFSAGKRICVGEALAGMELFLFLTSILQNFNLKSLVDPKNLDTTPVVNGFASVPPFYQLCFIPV
Cytochrome P450 2C19, sequence (P33261 whole entry): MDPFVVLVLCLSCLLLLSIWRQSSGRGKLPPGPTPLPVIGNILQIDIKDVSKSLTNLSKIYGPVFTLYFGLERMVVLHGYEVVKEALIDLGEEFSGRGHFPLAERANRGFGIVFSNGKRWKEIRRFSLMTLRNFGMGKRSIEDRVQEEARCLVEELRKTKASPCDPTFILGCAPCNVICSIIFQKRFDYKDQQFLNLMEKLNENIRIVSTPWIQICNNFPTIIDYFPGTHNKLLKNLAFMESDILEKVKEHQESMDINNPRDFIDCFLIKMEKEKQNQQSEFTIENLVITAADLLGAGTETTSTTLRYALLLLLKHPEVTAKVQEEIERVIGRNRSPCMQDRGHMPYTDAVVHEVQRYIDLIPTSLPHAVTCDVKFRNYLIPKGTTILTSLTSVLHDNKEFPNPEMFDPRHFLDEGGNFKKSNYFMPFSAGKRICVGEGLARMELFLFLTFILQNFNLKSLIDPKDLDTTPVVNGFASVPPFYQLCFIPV
Cytochrome P450 2D6, sequence (P10635 whole entry): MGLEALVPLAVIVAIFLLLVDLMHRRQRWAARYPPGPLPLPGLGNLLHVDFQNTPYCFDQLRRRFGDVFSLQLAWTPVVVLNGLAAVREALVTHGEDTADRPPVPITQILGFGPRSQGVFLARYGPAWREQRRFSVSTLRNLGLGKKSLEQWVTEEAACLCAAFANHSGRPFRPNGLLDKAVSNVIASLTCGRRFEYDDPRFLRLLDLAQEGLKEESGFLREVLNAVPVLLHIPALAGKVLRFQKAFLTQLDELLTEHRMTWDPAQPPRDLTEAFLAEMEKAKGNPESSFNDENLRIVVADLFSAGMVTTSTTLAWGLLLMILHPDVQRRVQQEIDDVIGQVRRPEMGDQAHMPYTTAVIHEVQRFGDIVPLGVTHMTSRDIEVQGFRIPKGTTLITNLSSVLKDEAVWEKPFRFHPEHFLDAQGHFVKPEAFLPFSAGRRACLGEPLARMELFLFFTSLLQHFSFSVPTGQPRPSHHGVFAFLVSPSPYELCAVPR

With `C[C@@H](O[C@H]1CC[C@@H]2CN(c3cnccn3)C[C@H]2[C@@H]1c1ccc(F)cc1)c1cc(C(F)(F)F)cc(C(F)(F)F)c1` the IC50 (Substance-P receptor [1]) was 0.525 nM and the Activity (Substance-P receptor [2]) was 79%.
`CC1=C(N2C[C@H]3CC[C@H](O[C@H](C)c4cc(C(F)(F)F)cc(C(F)(F)F)c4)[C@@H](c4ccc(F)cc4)[C@@H]3C2)CCC1=O` showed an ID50 (Gerbillinae [3]) of 0.13 mg/kg, an ID50 (Gerbillinae [4]) of 0.2 mg/kg and an IC50 (Substance-P receptor [1]) of 0.1 nM. It also gave an Activity (Substance-P receptor [2]) of 9%.
Work on `C[C@@H](O[C@H]1CC[C@@H]2CNC[C@H]2[C@@H]1c1ccc(F)cc1)c1cc(C(F)(F)F)cc(C(F)(F)F)c1` yielded an IC50 (Substance-P receptor [1]) of 0.15 nM and an Activity (Substance-P receptor [2]) of 44%.
For `C[C@@H](O[C@H]1CN(C2=CC(=O)CC2)C[C@@H]1c1ccc(F)cc1)c1cc(C(F)(F)F)cc(C(F)(F)F)c1`, the Activity (Macaca mulatta) was 50% and the Activity (Rhesus monkey [5]) was “>=90%”.
Work on `C[C@@H](O[C@H]1CC[C@@H]2CN(C)C[C@H]2[C@@H]1c1ccc(F)cc1)c1cc(C(F)(F)F)cc(C(F)(F)F)c1` yielded an IC50 (Substance-P receptor [1]) of 0.255 nM and an Activity (Substance-P receptor [2]) of 54%.
With `CC(=O)N1C[C@H]2CC[C@H](O[C@H](C)c3cc(C(F)(F)F)cc(C(F)(F)F)c3)[C@@H](c3ccc(F)cc3)[C@@H]2C1` the IC50 (Substance-P receptor [1]) was 0.11 nM and the Activity (Substance-P receptor [2]) was 40%.
In the case of `CNC(=O)N1C[C@H]2CC[C@H](O[C@H](C)c3cc(C(F)(F)F)cc(C(F)(F)F)c3)[C@@H](c3ccc(F)cc3)[C@@H]2C1`, the IC50 (Substance-P receptor [1]) is reported as 0.09 nM and the Activity (Substance-P receptor [2]) is reported as 58%.
Compound `C[C@@H](O[C@H]1CC[C@@H]2CN(C3=CC(=O)CCC3)C[C@H]2[C@@H]1c1ccc(F)cc1)c1cc(C(F)(F)F)cc(C(F)(F)F)c1` has an ID50 (Gerbillinae [3]) of 0.18 mg/kg, an ID50 (Gerbillinae [4]) of 0.3 mg/kg and an IC50 (Substance-P receptor [1]) of 0.13 nM. For the same compound, the Activity (Substance-P receptor [2]) was 4%.
Compound `C[C@@H](O[C@H]1CC[C@@H]2CN(C3=CC(=O)CC3)C[C@H]2[C@@H]1c1ccc(F)cc1)c1cc(C(F)(F)F)cc(C(F)(F)F)c1` [SERLOPITANT] has an IC50 (Gerbillinae [6]) of 6 nM, an IC50 (Cytochrome P450 1A2) greater than 100000 nM and an ID50 (Gerbillinae [3]) of 0.08 mg/kg. It also gave an IC50 (Cytochrome P450 3A4) of 39000 nM, an ID50 (Gerbillinae [4]) of 0.46 mg/kg and a clearance [7] of 1 mL/min/kg. The Ki (Neuromedin-K receptor) was 2400 nM, the half-life [8] was 31 h and the IC50 (Cytochrome P450 2C19) was 29000 nM. The IC50 (Substance-P receptor [1]) was 0.06 nM, the clearance [9] was 0.7 mL/min/kg and the IC50 (Cytochrome P450 2D6) was 35000 nM. The Activity (Rhesus monkey [10]) was 90%, the Vd [11] was 2 L/kg and the Activity (Rhesus monkey [12]) was 50%. The IC50 (Gerbillinae [13]) was 6.5 nM, the bioavailability [14] was 71% and the IC50 (Cytochrome P450 2C8) was 58000 nM. It also gave an IC50 (Cytochrome P450 2C9) of 30000 nM, a Vd [15] of 2 L/kg and a clearance [16] of 0.7 mL/min/kg. The half-life [17] was 24 h, the Vd [18] was 1.5 L/kg and the Activity (Substance-P receptor [2]) was 5%. It also gave a half-life [19] of 24 h, a Ki (Substance-K receptor) of 2400 nM and a bioavailability [20] of 69%. It also gave a bioavailability [21] of 40%.
